Here are results for 58 molecules from PubChem BioAssay AID493160 (Sanford-Burnham Center for Chemical Genomics, 2011).

Molecules are shown by their SMILES. About 540 (0.16%) of roughly 340,000 compounds were called active. Many of the other results were omitted from the sample, so actives are more common in it than they were. Unmarked numbers belong to inactive results.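 The calls were made as follows: active = inhibition above about 35% when tested at 20 µM (limit read from the data); inactive = the rest.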

For orientation: inhibition means the change of the read-out against control, counted positive when it falls.

Chain of Hexokinase HKDC1 (Homo sapiens) (Q2TB90 whole entry, looked up): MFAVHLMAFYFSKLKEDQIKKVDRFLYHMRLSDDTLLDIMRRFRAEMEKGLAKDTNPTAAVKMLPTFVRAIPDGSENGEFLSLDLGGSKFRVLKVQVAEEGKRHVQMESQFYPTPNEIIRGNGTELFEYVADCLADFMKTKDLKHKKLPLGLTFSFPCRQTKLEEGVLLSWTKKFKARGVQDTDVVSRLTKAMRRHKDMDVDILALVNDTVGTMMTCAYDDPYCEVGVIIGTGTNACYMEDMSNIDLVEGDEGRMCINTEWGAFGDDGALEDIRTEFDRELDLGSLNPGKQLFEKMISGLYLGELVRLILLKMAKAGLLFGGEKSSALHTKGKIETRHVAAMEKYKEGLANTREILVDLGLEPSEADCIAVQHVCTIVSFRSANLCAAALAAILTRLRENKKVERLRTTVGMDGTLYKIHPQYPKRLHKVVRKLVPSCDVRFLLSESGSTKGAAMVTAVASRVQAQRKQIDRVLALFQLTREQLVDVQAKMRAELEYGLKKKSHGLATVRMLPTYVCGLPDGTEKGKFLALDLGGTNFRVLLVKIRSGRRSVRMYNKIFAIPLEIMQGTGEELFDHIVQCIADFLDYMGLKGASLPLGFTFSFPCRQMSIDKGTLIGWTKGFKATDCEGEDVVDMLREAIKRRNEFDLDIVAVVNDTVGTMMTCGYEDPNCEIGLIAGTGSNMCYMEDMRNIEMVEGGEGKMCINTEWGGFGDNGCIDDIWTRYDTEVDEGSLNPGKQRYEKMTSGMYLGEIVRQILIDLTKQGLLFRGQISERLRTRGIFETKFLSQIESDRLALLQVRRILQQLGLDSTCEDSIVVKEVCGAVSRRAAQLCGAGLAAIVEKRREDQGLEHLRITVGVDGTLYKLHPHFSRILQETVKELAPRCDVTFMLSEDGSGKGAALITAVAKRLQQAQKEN

The target in the test is Hexokinase HKDC1 (Homo sapiens) (UniProt Q2TB90). The test can be described thus: blockers of human HKDC1 enzyme activity – biochemical, fluorescence, uHTS, primary screen (AID 493160).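 Also: plate controls were DMSO wells with enzyme for no effect and DMSO wells lacking enzyme for full effect.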 As to conditions: recombinant HKDC1, G6PDH/diaphorase resazurin coupled fluorescence; at 20 µM; hits give high values. The method in brief:
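test system = in-house recombinant HK5 (HKDC1) enzyme | amount = HKDC1 at 5 µg/mL | control set = DMSO-enzyme wells negative, buffer-substituted wells positive | compound = one dose of 20 µM, 1% DMSO | schedule = reaction time 90 min, room temperature, protected from light | technique = resorufin fluorescence at 613 nm | reagent = glucose with 1 mM ATP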
In general terms: Alamar Blue is a resazurin reagent that responds to reducing activity.
As for `Cc1nnnn1/C(=C\c1ccccc1)C(=O)OCC(=O)N1CC2(C)CC1CC(C)(C)C2` (stereo not drawn), the inhibition was -1.75%.
Next, `O=C(CSc1cccc[n+]1[O-])c1ccc(-c2ccccc2)cc1`: -4.64%; `O=C(NC(=O)c1ccccc1)Nc1ccccc1O`: 2.6%; `Cc1cc(C)n(CCNC(=O)CC2C(=O)NCCN2Cc2ccc(C)o2)n1` (stereo not drawn): -9.7%.
Next, `COc1ccc(S(=O)(=O)N2CCCC2CNC(=O)C(=O)NC2CC2)cc1` (stereo not drawn): 0.83%; `CCC(C)c1ccc(O)c(/C=N/O)c1` (stereo not drawn): -1.01%.
As to `COc1ccc(N2CCN(C(=O)C3CCN(C(=O)c4ccccc4Cl)CC3)CC2)cc1`, the inhibition is -1.69%.
The figure for `COC(=O)c1cc(OC)ccc1-c1ccc(OC)cc1` is 6.2%.
Next, `Cc1cc(C(=O)COC(=O)CNC(=O)c2ccc(F)cc2)c(C)n1Cc1ccco1`: -4.86%; `CCOC(=O)C1=C(c2ccc(OC)cc2)C(=O)c2ccccc2C1=O`: 81.4% (active).
The figure for `COc1ccc(N(CC(=O)N/N=C/c2cccs2)S(=O)(=O)c2ccc(OC)c(OC)c2)cc1` is -10.3%; for `O=C1Nc2cc(C(=O)N3CCC(N4CCCCC4)CC3)ccc2S/C1=C\c1ccccc1` it is -1.91%; for `Cc1noc(C)c1S(=O)(=O)N(C)C[C@H]1Oc2ccc(NC(=O)C3CC3)cc2C(=O)N([C@H](C)CO)C[C@@H]1C` it is 3.28%.
As for `CC1CN(C2CCCCC2)c2nc3c(c(=O)n(C)c(=O)n3C)n2C1` (stereo not drawn), the inhibition was 3.52%.
The figure for `CCCCc1nc(SCC(=O)Nc2nnc(C(C)C)s2)n[nH]1` is -4.74%; for `CCOC(=O)c1ccccc1NC(=O)COC(=O)C(Cc1c[nH]c2ccccc12)NC(C)=O` (stereo not drawn) it is 0.25%.
Next, `C/C=C/c1ccc(OCC(=O)NNC(=O)CN(C)S(=O)(=O)c2ccc(C)cc2)c(OC)c1`: 0.23%.
The figure for `CN(C)c1ccc(C(=S)N2CCN(C(=S)Nc3ccc(Cl)cc3)CC2)cc1` is 7.9%.
As for `CC12CN(NC(=O)c3ccc(Cl)cc3)C3(C#N)CC1CCC23C` (stereo not drawn), the inhibition is -3.27%.
Next, `O=c1[nH]c2ccccc2n2c(-c3ccccc3)nnc12`: 46.7% (active).
Next, `CCCCN1C(=O)CCC(C(=O)O)C1c1ccc(OC)cc1` (stereo not drawn): 7.8%.
As to `COc1ccc(Cl)cc1C(=O)NNC(=O)c1nc2nc(C)cc(C)n2n1`, the inhibition was 0.07%.
The figure for `CCCCCC1CC(COc2ccccc2)OC1=O` (stereo not drawn) is -1.3%; for `OC(COCc1ccco1)CN1CCN(c2ccccc2)CC1` (stereo not drawn) it is -10.6%.
`CCn1cc(C(=O)N2CCN(Cc3ccc4c(c3)OCO4)CC2)c2cc(OC)c(OC)cc2c1=O`: the inhibition was -2.84%.
Next, `C#CCOCCOCCOCCNc1nc(N2CCN(C(=O)C([C@@H](C)CC)n3cc(C(N)COC(=O)C(F)(F)F)nn3)CC2)nc(N2CCN(C(=O)[C@H](Cc3ccc(O)cc3)n3cc(C(N)[C@H](C)CC)nn3)CC2)n1` (stereo partly drawn): 1.5%; `Clc1ccc(C[n+]2cc(-c3ccc(Cl)cc3)n3c2CCC3)cc1`: -3.08%; `Cc1nn(C)c(C)c1NS(=O)(=O)c1ccc(OC(F)(F)F)cc1`: -3.33%.
Next, `Oc1c(C(c2ccco2)N2CCC3(CC2)OCCO3)sc2ncnn12` (stereo not drawn): 0.37%; `C=CCCN(Cc1ccccc1)S(=O)(=O)c1ccccc1Br`: 2.98%; `COc1ccc(C(=O)Nc2cc(S(=O)(=O)N3CCCC3)ccc2Cl)cc1`: 1.91%.
For the molecule `Cc1cccc(-n2ncc3c(=O)[nH]c(SCC(=O)Nc4cc(C)on4)nc32)c1`, the inhibition was -3.1%.
The figure for `O=C(NCC1CCCO1)c1ccc(S(=O)(=O)Nc2ccc(F)cc2)cc1` (stereo not drawn) is 0.46%; for `CCCN(CC(=O)Nc1ccccc1C)C(=O)c1ccc(OCC(=O)N2CCOCC2)c(OCC)c1` it is -2.45%; for `COC(=O)[C@H](Cc1ccccc1)NC(=O)Nc1ccc(S(N)(=O)=O)cc1` it is 1.79%.
With `CCCCn1nnnc1NCc1cc(OC)c(OC)c(OC)c1`, the inhibition was 10.4%.
Next, `CC(C)=CC(=O)Nc1nnc(-c2ccc(F)cc2)s1`: 6.59%; `O=C(O)CCn1cc(/C=C/C(=O)c2ccc(Cl)cc2)c(-c2cccc(Br)c2)n1`: 17.1%; `CCOC(=O)C(C)n1cnc2scc(-c3ccc(C)c(C)c3)c2c1=O` (stereo not drawn): -0.93%.
On to `Cc1cc(=O)[nH]c2nnnn12`, for which the inhibition is 7.5%.
The figure for `CCS(=O)(=O)N1Cc2ccccc2CC1C(=O)Nc1ccc(OC)cc1OC` (stereo not drawn) is -2.83%.
For `O=C(Cn1c2[n+](c3ccc(C(F)(F)F)cc31)CCCCC2)Nc1c(F)cccc1F`, the inhibition is 1.03%.
Take `O=C(COC(=O)c1ccccc1NC(=O)c1ccco1)Nc1ccc2c(c1)OC(F)(F)O2`: the inhibition was -9.13%.
Next, `COCCN(C(=O)CSCc1ccc(C)cc1)c1c(N)n(CC(C)C)c(=O)[nH]c1=O`: -4.58%; `Cc1ccc(O)c(NC(=O)c2cc(-c3ccco3)on2)c1`: -2.87%.
The figure for `CCC1SC2=NCCN2C1(O)c1ccc(Cl)cc1` (stereo not drawn) is 10.4%.
The figure for `O=C(C[C@H]1C/C=C\C[C@@H](NC(=O)OCC2c3ccccc3-c3ccccc32)C(=O)O[C@@H](c2ccccc2)CNC1=O)N[C@H](CO)Cc1ccccc1` is -0.6%; for `COc1cc(/C=C/C(=O)OCC(=O)N2CCOCC2)ccc1OCC#N` it is -1.34%.
For the molecule `Cc1ccc(C(C)(C)C)c(OCCCCN2CCCC2)c1`, the inhibition was -1.47%.
In the case of `CC[C@@]1(C(=O)OC)N[C@H](CN(C)C(C)=O)[C@@H]2C(=O)N(C)C(=O)[C@@H]21`, the inhibition is -5.2%.
As to `COc1ccc(NC(=O)CSc2ccc(-c3ccco3)nn2)c(OC)c1`, the inhibition was 47.3% (active).
Next, `O=[N+]([O-])c1ccc(N2CCN(c3ccc(F)cc3)CC2)cn1`: 3.5%; `Cc1ccnc(SCC(=O)Nc2cccc(S(=O)(=O)N3CCOCC3)c2)n1`: 0.74%.
Next, `O=C1C(Cl)=C(Oc2ccccc2)C(=O)c2ccccc21`: 65.2% (active); `CC(C)(C)NC(=O)CSc1nnc(NC(=O)CCc2ccccc2)s1`: -2.99%; `CCN(CC)C(=O)CSc1nc2ccccc2n1CC(=O)N1CCN(c2ccccc2OC)CC1`: -2.34%.
The figure for `CN1CCN(c2ccccc2NC(=O)COc2ccc(C3CCCCC3)cc2)CC1` is -0.75%.
For the molecule `Cc1ccc(N(C(=O)c2ccc(S(=O)(=O)N(C)C)cc2)C2C=CS(=O)(=O)C2)cc1` (stereo not drawn), the inhibition is -6.81%.
